The record followed here is ChEMBL document CHEMBL3259610, “Liver S9 Fraction-Derived Metabolites of Curcumin Analogue UBS109” (ACS Med Chem Lett, 2014).

Data set [1] in a line: Drug level in Beagle dog whole blood treated with UBS109 at 1 uM after 2 hrs by LC/MS-MS analysis. Type of data set: ADME, tissue-based, Canis lupus familiaris.
Data set [2] is described as follows: Drug level in CD1 mouse liver S9 fraction treated with UBS109 at 1 uM using 1% DMSO measured after 60 mins by LC/MS-MS analysis in presence of NADPH. The data set is classed as ADME, subcellular. To be noted: s9, 1 h. In short, it runs like this:
(§1)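 Compound was incubated in pooled liver S9 fractions (mouse, cynomolgus monkey, human), mostly with NADPH and in 1% DMSO. Human S9 was also run without NADPH, and at 0.2% DMSO. Parent loss and metabolite formation were followed over time by LC–MS/MS, and half-life was derived from parent depletion.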

For the next data set, the system named is Liver. The data set is described as follows: Drug level in human liver S9 fraction treated with UBS109 at 1 uM using 1% DMSO measured after 1 hr by LC/MS-MS analysis in absence of NADPH. The data set is classed as ADME. The settings on record: s9, 1 h. In short, it runs like this:
as §1

The subject of data set [3] is Blood. The data set is described as follows: Drug level in human whole blood treated with UBS109 at 1 uM after 2 hrs by LC/MS-MS analysis. The data set is classed as ADME, tissue-based.
For another data set, the system named is MDA-MB-231. The data set is described as follows: Growth inhibition of human MDA-MB-231 cells after 48 hrs by neutral red dye-based assay. Type of data set: functional. To be noted: MDA-MB-231, 48 h. A digest of the protocol: (§2)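 TU212 (head and neck SCC) and MDA-MB-231 (breast adenocarcinoma) cells were exposed to compounds at 5 and 10 μM with DMSO below 0.1%. Viability was read by neutral red uptake. Error bars are standard error of the mean, and significance was tested by two-tailed t test.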

The nature of data set [4]: Drug level in human liver S9 fraction treated with UBS109 at 1 uM using 1% DMSO measured at 60 mins by LC/MS-MS analysis in presence of NADPH. The data set is classed as ADME, subcellular. The settings on record: s9, 1 h. A digest of the protocol: as §1
Data set [5] can be described thus: Drug level in cynomolgus monkey whole blood treated with UBS109 at 1 uM after 2 hrs by LC/MS-MS analysis. Type of data set: ADME, tissue-based, Macaca fascicularis.
Data set [6] is described as follows: Growth inhibition of human TU212 cells after 48 hrs by neutral red dye uptake assay. The settings on record: TU212, 48 h. The data set is classed as functional. In short, it runs like this: as §2
Data set [7] can be described thus: Elimination half life in mouse. To be noted: in vivo, read-out: beta t1/2 (converted). The data set is classed as ADME, organism-based.
Data set [8] in a line: Metabolic stability in human liver S9 fraction assessed as remaining compound level at 2 uM using 0.2% DMSO measured after 1 hr by LC/MS-MS analysis in absence of NADPH. The data set is classed as ADME. To be noted: read-out: Stability. In short, it runs like this: as §1
Data set [9] can be described thus: Drug metabolism in human liver S9 fraction assessed as (E)-1-methyl-3-(2-pyridinylmethyl)-5-(2-pyridinylmethylidene)-4-piperidone formation at 1 uM using 1% DMSO measured after 1 hr by LC/MS-MS analysis in absence of NADPH. Type of data set: ADME. To be noted: s9, 1 h. In short, it runs like this:
as §1

Data set [10] can be described thus: Half life in human liver S9 fraction at 2 uM using 0.2% DMSO in presence of NADPH. The data set is classed as ADME, subcellular. A digest of the protocol: as §1
The nature of data set [11]: Half life in cynomolgus monkey liver S9 fraction at 1 uM using 1% DMSO. The data set is classed as ADME, subcellular, Macaca fascicularis. In short, it runs like this:
as §1

The nature of data set [12]: Drug metabolism in Sprague-Dawley rat liver S9 fraction at 1 uM using 1% DMSO measured after 60 mins by LC/MS-MS analysis in presence of NADPH. The data set is classed as ADME, subcellular. To be noted: s9, 1 h.
The nature of data set [13]: Half life in human liver S9 fraction at 2 uM in absence of NADPH.
Data set [14] deals with Blood. The data set is described as follows: Drug metabolism in human whole blood assessed as (E)-1-methyl-3-(2-pyridinylmethyl)-5-(2-pyridinylmethylidene)-4-piperidone formation at 1 uM after 2 hrs by LC/MS-MS analysis. The data set is classed as ADME, tissue-based.
A short description of data set [15]: Drug metabolism in cynomolgus monkey whole blood assessed as (E)-1-methyl-3-(2-pyridinylmethyl)-5-(2-pyridinylmethylidene)-4-piperidone formation at 1 uM after 2 hrs by LC/MS-MS analysis. The data set is classed as ADME, tissue-based, Macaca fascicularis.
Data set [16] in a line: Drug metabolism in human liver S9 fraction assessed as (E)-1-methyl-3,5-bis(2-pyridinylmethylidene)-4-hydroxypiperidine formation at 1 uM using 1% DMSO measured after 1 hr by LC/MS-MS analysis in absence of NADPH. Type of data set: ADME. The settings on record: s9, 1 h. A digest of the protocol: as §1
Data set [17] is described as follows: Drug metabolism in Beagle dog whole blood assessed as (E)-1-methyl-3-(2-pyridinylmethyl)-5-(2-pyridinylmethylidene)-4-piperidone formation at 1 uM after 2 hrs by LC/MS-MS analysis. The data set is classed as ADME, tissue-based, Canis lupus familiaris.
A short description of data set [18]: Metabolic stability in human liver S9 fraction assessed as remaining compound level at 2 uM using 0.2% DMSO measured after 1 hr by LC/MS-MS analysis in presence of NADPH. To be noted: read-out: Stability. The data set is classed as ADME, subcellular. In short, it runs like this: as §1
Data set [19] can be described thus: Half life in CD1 mouse liver S9 fraction at 1 uM using 1% DMSO. The data set is classed as ADME, subcellular. A digest of the protocol: as §1
Data set [20] in a line: Drug metabolism in human liver S9 fraction assessed as (E)-1-methyl-3-(2-pyridinylmethyl)-5-(2-pyridinylmethylidene)-4-piperidone formation at 1 uM using 1% DMSO measured at 60 mins by LC/MS-MS analysis in presence of NADPH. The settings on record: s9, 1 h. Type of data set: ADME, subcellular. A digest of the protocol:
as §1

The test system of a further data set is TU212. The data set is described as follows: Cytotoxicity against human TU212 cells assessed as cell viability at 5 to 10 uM after 48 hrs by neutral red dye uptake assay. The data set is classed as functional, cell-based. In short, it runs like this: as §2
The nature of data set [21]: Plasma protein binding in mouse. Type of data set: ADME, organism-based. To be noted: read-out: PPB (converted).
Data set [22] in a line: Drug metabolism in CD1 mouse liver S9 fraction assessed as (E)-1-methyl-3-(2-pyridinylmethyl)-5-(2-pyridinylmethylidene)-4-piperidone formation at 1 uM using 1% DMSO measured at 60 mins by LC/MS-MS analysis in presence of NADPH. Type of data set: ADME, subcellular. To be noted: s9, 1 h. In short, it runs like this:
as §1

A short description of data set [23]: Drug metabolism in human liver S9 fraction assessed as (E)-1-methyl-3,5-bis(2-pyridinylmethylidene)-4-hydroxypiperidine formation at 1 uM using 1% DMSO measured at 60 mins by LC/MS-MS analysis in presence of NADPH. Type of data set: ADME, subcellular. To be noted: s9, 1 h. In short, it runs like this: as §1
Data set [24] is described as follows: Elimination half life in ND4 Swiss Webster mouse at 12.5 to 25 mg/kg, ip. The data set is classed as ADME, organism-based. Also on record: dose 12.5-25 mg/kg, route intraperitoneal. The settings on record: in vivo, read-out: beta t1/2.

Calls of active or inactive are those of the source. No cut-off for these calls is given here.

With `CN1C/C(=C\c2ccccn2)C(=O)C(Cc2ccccn2)C1` (configuration not stated), the Drug metabolism entry (in [1]; in [2]; in the data set with Liver; in the data set with Blood [3]; in data set [4]; in data set [5]) was “metabolite_detected” throughout. The GI50 (usually the concentration that inhibits growth by half) in the data set on MDA-MB-231 is greater than 5 µM; in data set [6] it was greater than 10 µM.

On to `CN1C/C(=C\c2ccccn2)C(O)/C(=C/c2ccccn2)C1` (configuration not stated), for which the Drug metabolism result (in the data set with Liver; in data set [4]) was “metabolite_detected” each time. The concentration for 50% growth inhibition (GI50) (in the data set on MDA-MB-231; in data set [6]) was greater than 10 µM throughout.

Consider `O=C1/C(=C/c2ccccc2F)CNC/C1=C\c1ccccc1F`, for which the half-life in data set [7] was 60 min.

In the case of `CN1C/C(=C\c2ccccn2)C(=O)/C(=C/c2ccccn2)C1`, the remaining at 1 h, 2 µM in data set [8] came out at 27.6%; in data set [18], 4.1%. The Drug metabolism result (in data set [9]; in data set [12]; with Blood [14]; in [15]; in data set [16]; in data set [17]) was “metabolite_detected” each time. Also, the Drug metabolism result in data set [20], in [22] and in data set [23] was “metabolite_detected” each time. Also, the half-life at 2 µM was determined as 9 min in [10] and 18 min in [13]. For the same molecule, the half-life at 1 µM was 8 min in data set [11] and 38 min in data set [19]. The half-life in data set [7] was 240 min. Besides, the result in the data set on TU212 was Active. For the same molecule, in data set [21], the fraction unbound was 0.06.

As for `O=C1/C(=C/c2ccccn2)CNC/C1=C\c1ccccn1`, the half-life in [24] is no more than 1 min.
